From ChEMBL document CHEMBL4145448, “Broad activity of diphenyleneiodonium analogues against Mycobacterium tuberculosis, malaria parasites and bacterial pathogens” (Eur J Med Chem, 2018)
Converted amounts (≈) assume the structure as drawn.

Assays:
[1] = system: Mycobacterium tuberculosis; test: Antimycobacterial activity against Mycobacterium tuberculosis H37Rv ATCC 25618 after 7 days by resazurin dye based assay; format: functional; settings: H37Rv ATCC 25618, 168 h
Summary of the method: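 H37Rv grown at 37 °C in 7H9 with 10% ADC, 0.5% glycerol and 0.02% tyloxapol. Compounds serially diluted in water, 0 to 10 µM, in triplicate. Culture adjusted to OD600 0.001 and incubated 7 days at 37 °C. Resazurin (0.05% w/v) added for 4-24 h and fluorescence read at 590 nm. MIC is the lowest concentration giving complete growth inhibition versus untreated. Rifampicin served as control.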

Plasmodium falciparum [2] = test: Growth inhibition of CQ-sensitive GFP-fused Plasmodium falciparum D10 after 90 hrs by ethidium bromide staining based flow cytometry; format: functional, organism-based; settings: D10, 90 h
Summary of the method: (§1)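 Parasites cultured in human O+ erythrocytes in RPMI-HEPES pH 7.4 with hypoxanthine, NaHCO3, gentamicin and 0.5% Albumax II under 1% O2/4% CO2 at 37 °C. Synchronised to rings with heparin plus sorbitol. Set up at 1% parasitaemia and 1% haematocrit with 10x compound added. Cultured 90 h to next-cycle trophozoites. Stained with 10 µg/mL ethidium bromide for 1 h, washed, parasitaemia counted by flow cytometry with GFP gating.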

[3] = Cytotoxicity against human HepG2 cells after 24 hrs in presence of 10% FBS by resazurin dye based assay; format: cell-based
Summary of the method: (§2)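 HepG2 cells seeded at 4000/well in DMEM with 10% FBS and allowed to attach for 24 h at 37 °C, 5% CO2. Compounds added from 300 to 0.14 µM in 3-fold steps and incubated 24 h. 10 µM resazurin added for 2 h, fluorescence read at ex/em 560/590. Percent viability computed relative to untreated and negative controls, duplicate wells.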

[4] = Selectivity index, ratio of CC50 for human HepG2 cells in presence of 1% FBS to MIC for Mycobacterium tuberculosis H37Rv ATCC 25618; format: toxicity; settings: read-out: Selectivity Index
[5] = Cytotoxicity against human HepG2 cells after 24 hrs in presence of 1% FBS by resazurin dye based assay; format: cell-based
Summary of the method: as §2, with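 “1%” for “10%”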

[6] = Selectivity index, ratio of CC50 for human HepG2 cells in presence of 10% FBS to MIC for Mycobacterium tuberculosis H37Rv ATCC 25618; format: toxicity; settings: read-out: Selectivity Index
[7] = Selectivity index, ratio of CC50 for human HepG2 cells in presence of 10% FBS to IC50 for CQ-sensitive GFP-fused Plasmodium falciparum D10; format: toxicity; settings: read-out: Ratio IC50
[8] = Selectivity index, ratio of CC50 for human HepG2 cells in presence of 1% FBS to IC50 for CQ-sensitive GFP-fused Plasmodium falciparum D10; format: toxicity; settings: read-out: Ratio IC50
[9] = Selectivity index, ratio of CC50 for human HepG2 cells in presence of 1% FBS to IC50 for drug-resistant GFP-fused Plasmodium falciparum D10; format: toxicity; settings: read-out: Ratio IC50
Plasmodium falciparum [10] = test: Growth inhibition of […] GFP-fused Plasmodium falciparum D10 after 90 hrs by ethidium bromide staining based flow cytometry; format: functional, organism-based; settings: D10, 90 h; summary of the method: as §1
[11] = Selectivity index, ratio of CC50 for human HepG2 cells in presence of 10% FBS to IC50 for drug-resistant GFP-fused Plasmodium falciparum D10; format: toxicity; settings: read-out: Ratio IC50

With `Fc1ccc(Cl)c2c1[I+]c1ccccc1-2` the MIC [1] was 0.27 µM, the IC50 (Plasmodium falciparum [2]) was > 1000 nM and the CC50 at 24 h [3] was 2720 nM. For the same compound, the selectivity ratio [4] was 3.4, the CC50 at 24 h [5] was 930 nM and the selectivity ratio [6] was 10.

With `Cc1cccc2c1-c1cccc(Cl)c1[I+]2` the MIC [1] was 0.27 µM, the IC50 (Plasmodium falciparum [2]) was 110 nM and the CC50 at 24 h [3] was 486 nM. It also gave a selectivity ratio [7] of 5.1, a selectivity ratio [4] of 0.22 and a CC50 at 24 h [5] of 60.1 nM. For the same compound, the selectivity ratio [8] was 0.63 and the selectivity ratio [6] was 1.8.

`FC(F)(F)Oc1cccc2c1-c1ccccc1[I+]2` gave an MIC [1] of 0.25 µM, an IC50 (Plasmodium falciparum [2]) of 130 nM and a CC50 at 24 h [3] of 251 nM. It also gave a selectivity ratio [7] of 1.9, a selectivity ratio [4] of 0.21 and a CC50 at 24 h [5] of 50.3 nM. The selectivity ratio [8] was 0.39 and the selectivity ratio [6] was 0.99.

With `COc1ccc(Cl)c2c1[I+]c1ccccc1-2` the MIC [1] was 0.51 µM, the IC50 (Plasmodium falciparum [2]) was 130 nM and the CC50 at 24 h [3] was 224 nM. For the same compound, the selectivity ratio [7] was 1.75, the selectivity ratio [4] was 0.31 and the CC50 at 24 h [5] was 150 nM. It also gave a selectivity ratio [8] of 1.2 and a selectivity ratio [6] of 0.44.

For `Fc1cccc2c1-c1c(Cl)cccc1[I+]2`, the MIC [1] was 1 µM, the IC50 (Plasmodium falciparum [2]) was > 1000 nM and the CC50 at 24 h [3] was 833 nM. For the same compound, the selectivity ratio [7] was < 0.83, the selectivity ratio [4] was 0.38 and the CC50 at 24 h [5] was 392 nM. The selectivity ratio [6] was 0.8.

In the case of `Clc1ccc(Cl)c2c1[I+]c1ccccc1-2`, the MIC [1] is reported as 0.5 µM, the IC50 (Plasmodium falciparum [2]) is reported as > 1000 nM and the CC50 at 24 h [3] is reported as 1850 nM. The selectivity ratio [4] was 1.8, the CC50 at 24 h [5] was 894 nM and the selectivity ratio [6] was 3.7.

`FC(F)(F)c1cccc2c1-c1ccccc1[I+]2` gave an MIC [1] of 0.26 µM, a selectivity ratio [9] of 0.18 and an IC50 (Plasmodium falciparum [10]) of 140 nM. For the same compound, the IC50 (Plasmodium falciparum [2]) was 130 nM, the CC50 at 24 h [3] was 94.7 nM and the selectivity ratio [7] was 0.72. The selectivity ratio [4] was 0.09, the selectivity ratio [11] was 0.7 and the CC50 at 24 h [5] was 23.6 nM. For the same compound, the selectivity ratio [8] was 0.18 and the selectivity ratio [6] was 0.36.

With `Fc1cccc2c1-c1c(F)cccc1[I+]2` the MIC [1] was 0.28 µM, the IC50 (Plasmodium falciparum [2]) was 840 nM and the CC50 at 24 h [3] was 161 nM. The selectivity ratio [7] was 0.19, the selectivity ratio [4] was 0.32 and the CC50 at 24 h [5] was 88.6 nM. The selectivity ratio [8] was 0.11 and the selectivity ratio [6] was 0.58.

For `Fc1cccc2c1-c1cccc(Cl)c1[I+]2`, the MIC [1] was 0.27 µM, the IC50 (Plasmodium falciparum [2]) was 190 nM and the CC50 at 24 h [3] was 386 nM. For the same compound, the selectivity ratio [7] was 2.1, the selectivity ratio [4] was 0.19 and the CC50 at 24 h [5] was 52.4 nM. It also gave a selectivity ratio [8] of 0.28 and a selectivity ratio [6] of 1.4.

`Cc1ccc(Cl)c2c1[I+]c1ccccc1-2` gave an MIC [1] of 0.13 µM, an IC50 (Plasmodium falciparum [2]) of 110 nM and a CC50 at 24 h [3] of 349 nM. For the same compound, the selectivity ratio [7] was 3.1, the selectivity ratio [4] was 0.74 and the CC50 at 24 h [5] was 93 nM. The selectivity ratio [8] was 0.82 and the selectivity ratio [6] was 2.8.

Work on `Clc1cccc2c1[I+]c1cccc(Cl)c1-2` yielded an MIC [1] of 0.26 µM, an IC50 (Plasmodium falciparum [2]) of 360 nM and a CC50 at 24 h [3] of 544 nM. The selectivity ratio [7] was 1.5, the selectivity ratio [4] was 0.32 and the CC50 at 24 h [5] was 84.6 nM. It also gave a selectivity ratio [8] of 0.23 and a selectivity ratio [6] of 2.1.

Compound `CO[C@H]1/C=C/O[C@@]2(C)Oc3c(C)c(O)c4c(O)c(c(/C=N/N5CCN(C)CC5)c(O)c4c3C2=O)NC(=O)/C(C)=C\C=C\[C@H](C)[C@H](O)[C@@H](C)[C@@H](O)[C@@H](C)[C@H](OC(C)=O)[C@@H]1C` [RIFAMPIN] has an MIC [1] of 0.3 to 0.61 µM (≈ 0.247 to 0.502 µg/mL).
